Assay results as given in ChEMBL document CHEMBL4382247, “A novel series of napabucasin derivatives as orally active inhibitors of signal transducer and activator of transcription 3 (STAT3)” (Eur J Med Chem, 2019).
Activity calls are given as the source filed them. No cut-off for these calls is given here.

Columns and labels:
HepG2 [1] = assay: Decrease in total STAT3 level in human HepG2 cells at 400 nM after 24 hrs by Western blot analysis; type: ADME, cell-based; details: hepg2, 24 h, 0.4 µM
How it was run: (§1)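 Cells treated 24 and 48 h. Lysed in RIPA with protease inhibitors, protein quantified by BCA, equal amounts run on 10% SDS-PAGE and transferred to PVDF. Blocked in 5% milk, probed overnight at 4 °C with anti-total STAT3, anti-p-STAT3 (Tyr705) and GAPDH antibodies. ECL detection.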

[2] = Cardiotoxicity in BALB/c mouse implanted with mouse CT26 cells assessed as effect on heart morphology by measuring edema at 50 mg/kg, po administered once daily by H and E staining based histopathological analysis; type: toxicity, organism-based; details: in vivo
How it was run: (§2)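 CT-26 subcutaneous flank tumour model in male BALB/c mice, five per group, dosed orally at 50mg/kg daily in 5% NMP/95% PEG 400 versus vehicle. After treatment, heart, liver, spleen, lung and kidney collected, sectioned and stained with H&E for histological examination.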

[3] = Cardiotoxicity in BALB/c mouse implanted with mouse CT26 cells assessed as effect on heart morphology by measuring cell inflammation at 50 mg/kg, po administered once daily by H and E staining based histopathological analysis; type: toxicity, organism-based; details: in vivo; how it was run: as §2
[4] = Toxicity in BALB/c mouse implanted with mouse CT26 cells assessed as effect on kidney morphology by measuring edema at 50 mg/kg, po administered once daily by H and E staining based histopathological analysis; type: organism-based; details: in vivo; how it was run: as §2
HepG2 [5] = assay: Potency index, ratio of napabucasin IC50 to test compound IC50 for human HepG2 cells; type: functional
[6] = target: T1, Signal transducer and activator of transcription 3 (Homo sapiens, UniProt P40763); assay: Inhibition of STAT3 phosphorylation at Y705 residue in human U251 cells at 200 nM after 24 hrs by Western blot analysis; type: cell-based; how it was run: as §1
U-251 [7] = assay: Decrease in total STAT3 level in human U251 cells at 200 nM after 24 to 48 hrs by sandwich-ELISA; type: ADME, cell-based; details: u-251, 0.2 µM
How it was run: (§3)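 Cells treated 24 or 48 h. Whole-cell lysates made in lysis buffer with protease inhibitor cocktail. Total STAT3 and p-STAT3 Y705 measured by sandwich ELISA. Three repeats; groups compared with control by paired t-test; means ± S.D.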

CT26 [8] = assay: Antiproliferative activity against mouse CT26 cells after 72 hrs by MTT assay; type: functional, cell-based; details: CT26, 72 h
How it was run: (§4)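 Cells seeded at 5 × 10^3 per well and cultured 24 h before compound addition at varied concentrations, then grown a further 72 h; 0.5% DMSO as solvent control. MTT (5mg/ml solution) added for 4 h, formazan dissolved in DMSO, absorbance read at 570nm. Each treatment in triplicate; Mean ± SD.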

[9] = Toxicity in BALB/c mouse implanted with mouse CT26 cells assessed as effect on spleen morphology by measuring cell inflammation at 50 mg/kg, po administered once daily by H and E staining based histopathological analysis; type: organism-based; details: in vivo; how it was run: as §2
[10] = Toxicity in BALB/c mouse implanted with mouse CT26 cells assessed as effect on kidney morphology by measuring necrosis at 50 mg/kg, po administered once daily by H and E staining based histopathological analysis; type: organism-based; details: in vivo; how it was run: as §2
HT-29 = assay: Potency index, ratio of napabucasin IC50 to test compound IC50 for human HT-29 cells; type: functional
[11] = target: T1, Signal transducer and activator of transcription 3; assay: Inhibition of STAT3 phosphorylation at Y705 residue in human HepG2 cells at 400 nM after 24 to 48 hrs by sandwich-ELISA; type: cell-based; how it was run: as §3
[12] = target: T1, Signal transducer and activator of transcription 3; assay: Binding affinity to recombinant N-terminal His-tagged STAT3 (unknown origin) expressed in baculovirus infected Sf9 insect cells by SPR analysis
How it was run: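 STAT3 made by baculovirus: bacmid generated in Sf9, virus amplified in Sf9, protein expressed in High Five cells. Purified on Ni-NTA and by gel filtration (>90% pure). Amine-coupled to a CM5 chip. Compound run at 18.75–600 nM in 5% DMSO/PBS on Biacore X100. KD taken from equilibrium fit.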

U-251 [13] = assay: Decrease in total STAT3 level in human U251 cells at 200 nM after 24 hrs by Western blot analysis; type: ADME, cell-based; details: u-251, 24 h, 0.2 µM; how it was run: as §1
[14] = Cardiotoxicity in BALB/c mouse implanted with mouse CT26 cells assessed as effect on heart morphology by measuring necrosis at 50 mg/kg, po administered once daily by H and E staining based histopathological analysis; type: toxicity, organism-based; details: in vivo; how it was run: as §2
CT26 [15] = assay: Antitumor activity against mouse CT26 cells implanted in BALB/c mouse assessed as tumor growth at 50 mg/kg, po administered once daily measured every 3 days relative to control; type: functional
How it was run: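 Male BALB/c mice, 6 weeks old, given 1 × 10^6 CT-26 cells subcutaneously in the right flank. At about 70 mm3 tumour volume, randomized into groups of five and dosed orally once daily with 50mg/kg or vehicle (5% NMP in PEG 400). Tumours measured by caliper every 3 days, V = ab^2/2. Tumours weighed at sacrifice. TGI computed from mean tumour weights. T/C computed as mean RTV (Vt/V0) treated over control.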

[16] = Toxicity in BALB/c mouse implanted with mouse CT26 cells assessed as effect on lung morphology by measuring edema at 50 mg/kg, po administered once daily by H and E staining based histopathological analysis; type: organism-based; details: in vivo; how it was run: as §2
PC-3 = assay: Antiproliferative activity against human PC3 cells after 72 hrs by MTT assay; type: functional, cell-based; details: PC-3, 72 h; how it was run: as §4
[17] = target: T1, Signal transducer and activator of transcription 3; assay: Inhibition of biotin-labelled DNA probe binding to recombinant N-terminal FLAG-tagged STAT3 (unknown origin) expressed in HEK293 cells at 100 to 200 nM by EMSA; type: cell-based
How it was run: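 HEK293T cells transiently transfected with N-terminal FLAG-STAT3 (10 µg per 10 cm dish) and harvested at 48 h. STAT3 purified on anti-FLAG magnetic beads and eluted with FLAG peptide (200 µg/mL). Chemiluminescent EMSA with biotin-labelled STAT3 probe, 5 µL protein and 1 µL probe per lane. Cold-probe and anti-STAT3 antibody lanes included.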

[18] = Toxicity in BALB/c mouse implanted with mouse CT26 cells assessed as effect on spleen morphology by measuring necrosis at 50 mg/kg, po administered once daily by H and E staining based histopathological analysis; type: organism-based; details: in vivo; how it was run: as §2
[19] = Hepatotoxicity in BALB/c mouse implanted with mouse CT26 cells assessed as effect on liver morphology by measuring necrosis at 50 mg/kg, po administered once daily by H and E staining based histopathological analysis; type: toxicity, organism-based; details: in vivo; how it was run: as §2
CT26 [20] = assay: Potency index, ratio of napabucasin IC50 to test compound IC50 for mouse CT26 cells; type: functional
[21] = Toxicity in BALB/c mouse implanted with mouse CT26 cells assessed as behavioral alteration at 50 mg/kg, po administered once daily; type: organism-based; details: in vivo
How it was run: (§5)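 Mice bearing subcutaneous CT-26 tumours, five per group, given 50mg/kg orally each day in 5% NMP/PEG 400, with an equal-volume vehicle control group. Body weight and behaviour monitored over the treatment period.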

HepG2 [22] = assay: Decrease in total STAT3 level in human HepG2 cells at 400 nM after 24 to 48 hrs by sandwich-ELISA; type: ADME, cell-based; details: hepg2, 0.4 µM; how it was run: as §3
[23] = Toxicity in BALB/c mouse implanted with mouse CT26 cells assessed as change in body weight at 50 mg/kg, po administered once daily; type: organism-based; details: in vivo; how it was run: as §5

T1 sequence (P40763 whole entry): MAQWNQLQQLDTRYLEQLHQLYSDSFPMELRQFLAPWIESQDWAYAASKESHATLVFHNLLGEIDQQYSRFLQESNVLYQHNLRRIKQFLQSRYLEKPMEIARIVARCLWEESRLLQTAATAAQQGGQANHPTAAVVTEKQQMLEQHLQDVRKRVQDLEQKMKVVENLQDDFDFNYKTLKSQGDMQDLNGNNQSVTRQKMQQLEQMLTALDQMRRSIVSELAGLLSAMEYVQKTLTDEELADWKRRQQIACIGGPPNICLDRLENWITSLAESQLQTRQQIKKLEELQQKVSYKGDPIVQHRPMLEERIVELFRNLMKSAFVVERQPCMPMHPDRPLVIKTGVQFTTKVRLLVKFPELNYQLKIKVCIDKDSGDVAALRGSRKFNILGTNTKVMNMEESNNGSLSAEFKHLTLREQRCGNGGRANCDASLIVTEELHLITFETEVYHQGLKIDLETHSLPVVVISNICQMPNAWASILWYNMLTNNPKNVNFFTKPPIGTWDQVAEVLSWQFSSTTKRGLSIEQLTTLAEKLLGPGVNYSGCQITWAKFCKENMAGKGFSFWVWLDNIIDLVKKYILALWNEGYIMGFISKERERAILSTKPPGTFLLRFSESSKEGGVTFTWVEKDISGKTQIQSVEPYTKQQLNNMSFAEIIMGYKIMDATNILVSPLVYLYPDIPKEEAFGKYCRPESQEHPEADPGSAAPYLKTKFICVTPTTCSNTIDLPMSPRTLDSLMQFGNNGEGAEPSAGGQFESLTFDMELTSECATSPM

inhibition [6]: Active | IC50 (CT26 [8]): 140 nM | inhibition [11]: Active | Kd [12]: 110 nM | IC50 (PC-3): 4130 nM | inhibition [17]: Active
SMILES: O=C(NCCN1CCCCC1)c1cc2c(o1)C(=O)c1ccccc1C2=O
Activity (HepG2 [1]): Toxic | Activity [2]: Non-Toxic | Activity [3]: Non-Toxic | Activity [4]: Non-Toxic | Ratio IC50 (HepG2 [5]): >10 | Activity (U-251 [7]): Toxic | Activity [9]: Non-Toxic | Activity [10]: Non-Toxic | Ratio IC50 (HT-29): >10 | Activity (U-251 [13]): Toxic | Activity [14]: Non-Toxic | T/C (CT26 [15]): 28% | Activity [16]: Non-Toxic | Activity [18]: Non-Toxic | Activity [19]: Non-Toxic | Ratio IC50 (CT26 [20]): >10 | Activity [21]: Non-Toxic | Activity (HepG2 [22]): Toxic | Activity [23]: Non-Toxic
